Source: PubChem
Rows were chosen to be rich in hits. Some 2.1% of all compounds tested hit in one or more screens of this group.
Cneo AK release – Cryptococcus neoformans lysis via adenylate kinase release. C. neoformans lysis, adenylate kinase release luminescence, 4 h; normalised: neutral wells 0, clomiphene wells 100. lysis activity, % at 15 µM. hit rate 0.2% among 360,000. AID 651654;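 active means mean lysis activity across replicates of at least 80%, whatever share of replicates individually reach that level; inactive means mean lysis activity below 80%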
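read-out = cell lysis signal | test system = log-phase Cryptococcus neoformans yeast cells | input = cells at 5 × 10^6 per mL | medium = fresh YPD growth medium | signal = luminescent adenylate kinase detection reagent | timing = 4 h at 37 °C static, read 1 h later | dosing = single dose | controls = Clomiphene as positive lysis control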
DENV2 CPE – protects cells from dengue virus 2 cytopathic effect; DENV2-infected cells, cytopathic effect rescue, plate reader; CPE inhibition, % at 9.99 µM; hit rate 1.7% among 350,000; AID 651640; in the data active means CPE inhibition above about 20%, passing the limit was not always enough; inconclusive means no clear call, values can overlap the other calls; tested in BHK-21 cells;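 further: 0% = median of neutral control wells and 100% = median of positive control wells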
Statin myotox sup – protects C2C12 myotubes from simvastatin toxicity; ATP luminescence, 48 h; scaled: DMSO 0, geranylgeraniol control 100; rescue of ATP level, % at 7.49 µM; hit rate 0.78% among 330,000; AID 602340;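 active means mean ATP rescue above about 67%, or every replicate alone reaching that limit, limit read from the data, passing the limit was not always enough; inconclusive means no clear call, values can overlap the other calls; inactive means mean under the limit and some replicate under it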;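 further: myotubes were challenged with 10 µM simvastatin during compound exposure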
Xi reactivation – X-chromosome reactivation activator; XiGFP mouse fibroblasts, % GFP-positive cells imaging, 3 d; cells co-treated with 5-aza-dC sensitizer; scaled so ellipticine positive control = 100%; hit rate 0.055% among 360,000; activation, % at 7.58 µM;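 active means mean normalized replicate activation at least 10% and every replicate at or above 10%; inconclusive means only one of the two criteria met; inactive means mean below 10% and not all replicates reach 10%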;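 further: 0% = median of on-plate neutral control wells and 100% = ellipticine 6 µM median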
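System: 68-5-11 XiGFP fibroblast line | Buffer or medium: DMEM containing 5-aza-dC | Compound: Single point | Times: Compounds 3 days, fix/stain 15 min at room temperature | Benchmarks: Positive control ellipticine, 6 µM final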
Numbers without * were called inactive; ? = inconclusive; / = no result shown; ! = repeats disagree.

SMILES | Cneo AK release | DENV2 CPE | Statin myotox sup | Xi reactivation
ClC1=C(Cl)C2(Cl)C3C(Cl)C=CC3C1(Cl)C2(Cl)Cl (stereo not drawn) | 0.9 | 28.1* | 0.2 | /
CCOC(=O)[C@@H]1[C@@H]2NC(=S)N(C)[C@@]1(COCc1ccc(OC)cc1)Oc1ccccc12 | -1.6 | 1.8 | / | /
Cn1cccc1CNCCc1ccc(F)cc1 | 1.7 | / | -7.7 | /
CCOC(=O)[C@]12Cc3ccc(C)cc3[C@H]1N(C1CCCCC1)C(=O)c1ccccc12 | / | 3.5 | / | 0.0
C/C(=N\NC(=O)c1ccccc1)c1c(O)n(C2CCCCC2)c(=O)[nH]c1=O | -1.4 | 4.1 | 95.3* | 0.0
C/C(=N\N1CCCCCC1)c1c(O)n(-c2ccc(Cl)cc2)c(=O)[nH]c1=O | 0.1 | 4.3 | 4.5 | 0.1
COC(=O)C1=C(c2ccc(OC(F)(F)F)cc2)C[C@@H]2CC[C@H]1N2C(=O)N1CCCCC1 | -0.2 | 48.3* | -51.4 | 0.9
COC(=O)[C@H]1[C@H](CO)[C@H]2Cn3c(ccc(-c4ccncc4)c3=O)[C@@H]1N2CCc1ccccc1 | -1.3 | -17.4 | -72.4 | 0.4
COC(=O)C1C(c2ccc(C)cc2)CC2CCC1N2C (stereo not drawn) | / | 28.1* | / | /
COC(=O)C1=C(c2ccccc2)C[C@@H]2CC[C@H]1N2C(=O)N1CCC(C)CC1 | -3.4 | ? | -3.6 | -0.1
CN1C2CN(CC(F)(F)F)CC1C2c1ccc(Br)cc1 (stereo not drawn) | / | / | / | 0.3
CN1C(=O)C(C2c3ccccc3C(=O)N2Cc2ccccc2)C(=O)N(C)C1=O (stereo not drawn) | 5.2 | / | 108.4* | /
COc1ccc2c3c1OC1C(O)C=CC4[C@@H](C2)N(C)CC[C@]314 (stereo partly drawn) | 0.1 | -21.8 | 1.2 | /
CN1CCN(c2nccc3c2ncn3C)CC1 | 1.8 | / | 101.4* | /
O=C(Cc1cccnc1)N1CCCCN2[C@@H](CO)[C@@H](c3ccc(C#CC4CC4)cc3)[C@@H]2C1 | -2.3 | -1.7 | / | /
CC(C)OC(=O)C1C(c2ccc(I)cc2)CC2CCC1N2C (stereo not drawn) | / | 4.3 | / | /
Cc1[nH]c2ccc(O)cc2c1CCN | -1.1 | 54.7* | -7.4 | 0.4
COC(=O)C1=C(c2ccccc2)C[C@@H]2CC[C@H]1N2C(=O)N1CCOCC1 | -1.9 | 38.1* | 1.8 | 0.0
CCN1C[C@]2(COC)CC[C@H](OC)[C@@]34C5C[C@H]6C(=O)C5[C@](O)(C[C@H]6OC)[C@@](O)(C(OC)C23)[C@@H]14 (stereo partly drawn) | -1.9 | 44.4* | 2.8 | /
C=C1C(=O)O[C@@H]2C[C@@H](C)[C@@H]3C4OC4C(=O)[C@@]3(C)[C@@H](O)[C@H]12 (stereo partly drawn) | -0.2 | -8.4 | 79.8* | 1.5
C=C1C(=O)O[C@@H]2C[C@@H](C)[C@@H]3C=CC(=O)[C@@]3(C)[C@@H](OC(=O)CC(=O)O[C@H]3[C@@H]4C(=C)C(=O)O[C@@H]4C[C@@H](C)[C@@H]4C=CC(=O)[C@]43C)[C@H]12 | -1.4 | -8.7 | -367.4 | 1.1
CC1(C)N(O)C2CCCCC2N1O (stereo not drawn) | 21.1 | / | 107.2* | /
O=C(Cc1ccncc1)N1CCCCN2[C@@H](CO)[C@@H](c3ccc(C#CC4(O)CCCC4)cc3)[C@@H]2C1 | -2.6 | 0.2 | / | 0.2
O=C1C2CCCN2C(c2cccnc2)N1c1nccs1 (stereo not drawn) | 0.1 | / | 154.9* | /
c1cc(-c2ccc(C3[C@H]4CNC[C@@H]3N4CC3CC3)cc2)ccn1 (stereo partly drawn) | / | 9.8 | / | 0.0
SMILES | Cneo AK release | DENV2 CPE | Statin myotox sup | Xi reactivation
Cc1ccc(OC(=O)N(C)C[C@@H]2OCc3ccccc3-c3c(n(C)c4ccccc34)C(=O)N([C@@H](C)CO)C[C@H]2C)cc1 | / | 2.7 | / | 0.1
CN1CCC(N(C)c2ncnc3ccc(Br)cc23)CC1 | 2.9 | / | 82.9* | /
COc1ccc(-c2ccc3c(c2)CN(C(=O)NC2CCCCC2)Cc2cnnn2-3)cc1 | 0.1 | 24.3* | 26.1 | -0.1
COc1ccccc1CN1[C@H](CO)[C@H](c2ccccc2)C12CN(C(=O)Cc1ccccc1)C2 | / | -11.0 | / | 0.1
COC(=O)[C@H]1[C@H](CO)[C@H]2Cn3c(ccc(C4=CCCCC4)c3=O)[C@@H]1N2CC1CCCCC1 | / | -7.5 | / | 0.6
Cn1cc[n+](C)c1P(=S)(c1ccccc1)c1ccccc1 | -0.9 | -3.4 | -3.2 | 0.1
CCOC(=O)[C@@H]1[C@@H]2NC(=O)N(C)[C@@]1(C)Oc1ccccc12 | 5.8 | 8.3 | / | /
O=P(Nc1ccccc1)(Nc1ccccc1)Oc1cccc(Cl)c1 | 2.4 | / | 97.4* | /
C=CCCC1(C2=CCCCC2)C(=O)NC(=O)NC1=O | / | 26.6* | / | 0.3
COC(=O)C1=C(c2ccc(F)cc2OCc2ccccc2)C[C@@H]2CC[C@H]1N2C(=O)N1CCC(O)(c2ccc(Cl)cc2)CC1 | -0.7 | 76.5* | -2.1 | -0.6
O=C1CNC[C@H]2[C@H](c3ccc(Br)cc3)[C@@H](CO)N12 | / | 5.5 | / | 0.0
COc1ccc(NC(=O)c2cn(CCC#N)nc2-c2cccc([N+](=O)[O-])c2)cc1 | / | 3.7 | / | 0.0
Cc1c(CCC(=O)N2C[C@H]3C[C@@H](C2)c2cccc(=O)n2C3)c(=O)oc2c(C)c(O)ccc12 | -0.5 | 55.9* | -7.1 | /
COc1cc(/C=C/c2nc3ccccc3c(=O)n2-c2ccc(O)cc2)ccc1O | -0.8 | -0.5 | 116.8* | 0.2
O=C(O)[C@@H]1[C@@H](CO)[C@@H]2Cn3c(ccc(-c4ccncc4)c3=O)[C@H]1N2C(=O)C1CC1 | / | / | 29.2 | 0.0
C/C=C/c1ccc([C@H]2[C@@H](CO)N3CCCCN(C(=O)Cc4ccncc4)C[C@@H]23)cc1 | -2.1 | 140.0* | 24.0 | 0.2
COc1cccc(-c2ccc([C@H]3[C@@H](CO)N4CCCCN(C(=O)Cc5ccncc5)C[C@@H]34)cc2)c1 | -0.4 | 27.2* | / | 0.1
Cc1ccccc1-c1ccc([C@H]2[C@@H](CO)N3CCCCN(C(=O)Cc4ccccn4)C[C@@H]23)cc1 | 0.5 | 8.2 | / | 0.1
C=CCN1[C@@H]2CN(C(C)=O)C[C@H]1C2c1ccccc1 (stereo partly drawn) | / | / | / | 0.3
C[C@H](CO)N1C[C@H](C)[C@@H](CN(C)C(=O)Oc2ccccc2)OCc2ccccc2-c2c(n(C)c3ccccc23)C1=O | / | / | / | 0.2
C[C@]12CC[C@@H](O)CC1=CCC1C2CC[C@@]2(C)C1C[C@@H](F)[C@H]2O (stereo partly drawn) | 0.9 | 32.7* | 2.0 | 0.0
CCOS(C)(=O)=O | 1.5 | 47.7* | 0.7 | /
CCC(=NCc1cccnc1)c1c(O)n(C2CCCCC2)c(=O)[nH]c1=O | -0.2 | / | 4.4 | /
COC(=O)[C@@H]1[C@@H](CO)[C@@H]2Cn3c(ccc(C4=CCCC4)c3=O)[C@H]1N2CC1CCCCC1 | 41.8 | -3.6 | -4.1 | 0.6
